High-throughput results (PubChem BioAssay)
Autophagy HCS: alters autophagy in cells; MEF GFP-LC3 puncta imaging; test concentration mostly 10 µM; calls only at 10 µM (by protocol); actives 0.98% (n = 190,000); AID 463193;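 active = percentage of spot-positive cells more than 3 SD above its plate mean, without a fluorescence outlier flag or 80% toxicity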;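 note: spot-positive cell cutoff set from DMSO-treated cells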
MDM2 E3 inh: blocks human Mdm2 ubiquitin ligase activity; signal enhancement, % at 5 µM; actives 0.11% (n = 210,000); Q00987; AID 1230; cell-based MDM2 ubiquitination luciferase reporter, 2 h; 0 = plate control, 100 = twice control, blank-subtracted;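 active = signal enhancement of 30% or more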;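 note: luminescence tracks abundance of the self-degrading MDM2-luciferase fusion protein; higher signal means inhibition of MDM2 E3 ligase activity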
Target sequence (Q00987 whole entry, looked up, the tested form may be a part): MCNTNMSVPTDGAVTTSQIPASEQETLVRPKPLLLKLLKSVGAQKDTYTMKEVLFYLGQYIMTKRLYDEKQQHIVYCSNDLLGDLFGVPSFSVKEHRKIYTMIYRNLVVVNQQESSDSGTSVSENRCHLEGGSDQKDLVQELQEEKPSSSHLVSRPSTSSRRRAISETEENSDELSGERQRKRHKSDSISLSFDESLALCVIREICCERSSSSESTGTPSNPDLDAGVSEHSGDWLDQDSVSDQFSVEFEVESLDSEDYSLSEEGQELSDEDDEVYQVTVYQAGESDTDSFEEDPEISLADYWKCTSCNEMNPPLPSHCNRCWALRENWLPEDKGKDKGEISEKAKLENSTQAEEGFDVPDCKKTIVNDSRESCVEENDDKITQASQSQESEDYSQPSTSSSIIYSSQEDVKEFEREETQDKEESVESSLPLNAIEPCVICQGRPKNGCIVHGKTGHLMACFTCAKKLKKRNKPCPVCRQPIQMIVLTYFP
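Material: Stable MDM2–luciferase fusion reporter cells | Amount: 2000 cells seeded into each well | Dosing: One concentration, 5 µM, with 0.2% DMSO | Incubation: 4 h cell settling then 2 h compound exposure, 37 °C | Measured by: Luciferase luminescence | Read-out basis: % enhancement relative to plate controls after blank subtraction | Benchmarks: Control and blank well means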
TNF necrop inh: blocks TNF-alpha induced death of Jurkat FADD-/- cells | activation (protection from cell death), % at 10 µM | actives 0.068% (n = 220,000) | Jurkat FADD-/- TNF necroptosis rescue, ATP luminescence, 24 h; 0 = TNF only, 100 = no-TNF cells;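 active = activation, meaning protection from cell death, of at least 50% relative to plate controls; inactive = activation below 50%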;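 note: necroptosis triggered by 40 ng/mL TNF-alpha added together with compound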
L929 necroptosis: L929 zVAD cell death inhibition; L929 zVAD necroptosis rescue, ATP luminescence, 24 h; with zVAD 60 µM; viability rescue, % at 10 µM; actives 0.38% (n = 220,000);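 active = activation, scaled between plate controls, above about 75%, limit read from the data; inactive = activation under that limit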;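 note: 0% = zVAD with DMSO and 100% = DMSO alone without zVAD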
Dynein transport: blocks dynein driven cargo transport along microtubules; z-score, hits read low; 3617.4 mouse cells, GR-EGFP nuclear translocation imaging; test concentration mostly 20 µM; stimulated with dexamethasone, 1 µM; hits give low values; actives 0.47% (n = 220,000);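 active = plate z-score of nuclear minus cytoplasmic receptor signal below a set negative limit, without overly bright fluorescence or cell loss, cut at about -3.5 in these data, passing the limit was not always enough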;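 note: z-score of nuclear minus cytoplasmic ring GR-EGFP intensity difference per well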
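Medium: Induction medium lacking tetracycline, stripped serum | Probe or stimulus: 1.0 µM final dexamethasone stimulus | Schedule: 48 h induction, then 1 h compound, then 30 min agonist, 37 °C | Signal: Automated 10x imaging of fixed Hoechst-stained cells | Evaluation: Per-cell GR-EGFP intensity, nucleus versus surrounding cytoplasmic ring, well-averaged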
The depositor's hits bear a star; i = inactive; nt = not tested or not shown; + = active, no number. This is a sample that favours compounds with a hit; in the whole collection about 1.8% have one here.

SMILES | Autophagy HCS | MDM2 E3 inh | TNF necrop inh | L929 necroptosis | Dynein transport
Nc1c(Cl)ncnc1N/N=C/c1ccc2ccccc2n1 | i | 41* | -7 | 36 | 0.3
Cc1cc(C(=O)NCC23CC4CC(CC(C4)C2)C3)c(C)o1 | i | 0 | 1 | 71 | -0.62
O=C(CO/N=C/c1ccc(OC(F)F)cc1)NC1CCCCCC1 | + | -8 | 1 | -1 | -0.3
CCOC(=O)c1c(-c2ccccc2)oc2cc(CN(C)C)c(O)c(CN(C)C)c12 | + | nt | -14 | 11 | -1.1
Cn1c(N)c(C(=O)COC(=O)CCCc2nc3ccccc3s2)c(=O)n(C)c1=O | + | -11 | 0 | 2 | 0.94
O=C(Cn1nnc(-c2ccccc2F)n1)NCc1ccco1 | i | -27 | 0 | 1 | 0.13
CC(=O)c1cnc2cc(-c3ccc(C)cc3)nn2c1C | i | -24 | -2 | 1 | 1.4
Cc1cc(C)nc(SCc2ccc(F)cc2)n1 | i | -11 | -1 | 2 | -0.057
Cc1cc(N)n(-c2ccccc2)n1 | i | -18 | 2 | 2 | -1.2
CSc1c(C#N)sc(=S)n1-c1ccc(C)cc1 | i | -11 | 1 | 1 | 0.38
Cc1cccc(C)c1NC(=O)COC(=O)c1cccnc1 | + | 7 | 0 | 11 | 0.64
Cn1c(=O)c2c(nc(N3CCNCC3)n2Cc2cccc3ccccc23)n(C)c1=O | + | -10 | -8 | -1 | -0.79
O=S(CC1CC1(Cl)Cl)CC1CC1(Cl)Cl (stereo unspecified) | + | -23 | 3 | 2 | 1.4
O=C(Cn1nnc2ccccc2c1=O)N1CCOCC1 | i | -2 | 1 | 4 | -0.65
COc1cc(SC#N)ccc1N=Cc1c(C)[nH]n(-c2ccc(C)c(C)c2)c1=O | i | -11 | -13 | -1 | 0.65
CCOc1ccc(NC(=O)/C(C#N)=C/c2ccc(N3CCCC3)c(C)c2)cc1 | + | -6 | 2 | 1 | -1.6
C=CCSc1nccc(-c2nn(-c3ccc(C)cc3)ccc2=O)n1 | + | -8 | -6 | 1 | -0.97
COc1cccc(N2CCN(c3ncnc4c3cnn4-c3ccc(C)cc3C)CC2)c1 | + | -33 | -13 | 2 | -1.2
COc1cccc(C(=O)Oc2ccc(N3C(=O)CCC3=O)c(C)c2)c1 | i | -5 | 0 | 3 | -0.11
COC(=O)C1=C(C(=O)OC)[C@@H]2N(C)c3ccccc3[C@@]23C[C@@H](C(=O)OC)N=C3N1 | nt | 6 | 0 | 0 | -0.52
COc1ccc(NC(=O)CSc2ccc3c4c(cccc24)C(=O)c2ccccc2-3)cc1 | + | -4 | -5 | 0 | -2.2
CCOC(=O)/C=c1\s/c(=C\c2ccc3cc(OC)ccc3c2)c(=O)n1CC(=O)NCc1ccc2c(c1)OCO2 | + | -12 | 0 | 1 | -0.54
Cc1ccc(Cn2cnc3sc4c(c3c2=O)CCC4)c(C)c1 | i | 9 | 92* | 0 | -1.2
O=C(c1ccccc1)c1ccc(OCCCCN2CCCCC2)cc1 | i | -4 | 0 | 1 | -0.49
CC(=O)C1=C(C)N2CCN=C2S1 | nt | -8 | 0 | 0 | 0.57
Cc1cccc2c1N(C)C(=O)C2=O | i | -24 | -1 | 1 | 2.3
COc1ccc(CCNC(=O)C(=O)NCC2OCCN2S(=O)(=O)c2ccc(Br)cc2)cc1OC (stereo unspecified) | i | 6 | -2 | 1 | -0.42
COc1ccc(C2C(C(=O)N3CCCCC3)CCC(=O)N2c2cc(OC)c(OC)c(OC)c2)cc1 (stereo unspecified) | i | 38* | -1 | 0 | 0.49
CC(OC(=O)c1c2c(nc3ccccc13)/C(=C\c1ccc3c(c1)OCO3)CCC2)C(=O)Nc1ccc(S(N)(=O)=O)cc1 (stereo unspecified) | i | -9 | 2 | 1 | 0.15
CC(=O)c1c(C)[nH]c(C(=O)OCC(=O)NCCc2ccc(F)cc2)c1C | i | -3 | -3 | 1 | -0.48
